High-throughput results from PubChem BioAssay.
Yeast lifespan up = yeast lifespan extension | S. cerevisiae growth with nicotinamide, OD615; deaD strain in restrictive glucose medium | AID 775 | inhibition of the nicotinamide effect, % at 10 µM | 130,000 compounds, 0.68% hits;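 active = inhibition above a set limit, placed 3 SD over the median of all compounds, cut at about 26% in these data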;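 note: 0% = nicotinamide-treated wells and 100% = cells grown without nicotinamide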
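Assay system: engineered S. cerevisiae DeaD replicative-lifespan strain, galactose-grown log-phase cells; medium: restrictive CSMM-D dextrose medium; also added: nicotinamide, 1.5 mM, co-present with compound; schedule: 48 h compound exposure at 30 °C, humidified; detection: absorbance at 615 nm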
Yeast growth inh = chemicals that inhibit yeast BB579 growth in restrictive medium (lifespan-shortening candidates); inhibition, % at 10 µM; 140,000 compounds, 0.51% hits; AID 804; S. cerevisiae BB579 growth, OD615, 48 h;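 active = inhibition above a set limit, 3 SD over the mean compound inhibition, cut at about 44% in these data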
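System: DeaD yeast strain BB579; buffer or medium: CSMM-D dextrose restrictive medium; technique: OD at 615 nm; schedule: 4 h cell preincubation, 48 h compound exposure, 30 °C humidified; doses: single 10 µM dose; controls: amphotericin B 10 µg/mL, positive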
SDO1 yeast rescue = restores growth of sdo1-depleted yeast. 140,000 compounds, 0.21% hits. S. cerevisiae sdo1-depleted JHY4D growth rescue, OD600 30 h; hits give high values; pdr5 snq2 efflux-pump mutant strain. z-score at 10 µM;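 active = z-score above 3 at both the 24 hr and the 30 hr optical density reads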;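 note: z-score against mean and SD of all compound wells on the same plate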
RAM network inh = yeast RAM network inhibition | S. cerevisiae dse1pr::URA3 reporter, 5-FOA growth OD615, 2 d; analog-sensitive cbk1-as2 kinase mutant strain | inhibition, % at 50 µM | 190,000 compounds, 1.8% hits | AID 868;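 active = inhibition above a set limit, 3 SD over mean compound inhibition, cut at about 8.4% in these data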;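 note: 0% = DMSO-only wells with no growth and 100% = 10 µM 1-NA-PP1 full growth; inhibition rescues growth on 5-FOA so higher OD means more RAM inhibition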
Active calls of the source: *; · = not tested or not shown. Sampled rows, rich in hits. Any-hit rate of the full collection: about 2.7%.

SMILES	Yeast lifespan up	Yeast growth inh	SDO1 yeast rescue	RAM network inh
COc1ccccc1NC(=O)c1cc(S(=O)(=O)N2CCC3(CC2)OCCO3)ccc1F	-1.1	-22.1	-1.19	9.6*
Cc1ccc(S(=O)(=O)CCSc2nc(C)cc(C(F)(F)F)c2C#N)cc1	·	-7.1	-0.27	10.2*
CCOC(=O)C1=C(Cc2ccc(C)cc2)C(=O)c2ccccc2C1=O	4.0	-84.7	-2.14	9.6*
CCc1ccc(C(=O)CN2C(=O)NC(C)(CCc3ccccc3)C2=O)cc1 (stereo not given)	46.2*	-27.7	-0.43	5.4
COc1nc(-c2ccccc2)ccc1-c1noc(-c2ccco2)n1	-23.3	-36.4	0.64	7.9
CC(C)(C)c1ccc(CN2N=C(/C=C/c3ccccc3)CCC2=O)cc1	·	·	·	9.8*
COc1ccc(-c2n[nH]c3c2C(c2ccc(OC)c(OC)c2)N(c2ccccc2)C3=O)cc1 (stereo not given)	3.3	-52.5	-0.71	9.1*
CCO[C@@H]1OC(C(=O)NCc2ccccc2)=C[C@H](c2coc3ccccc3c2=O)[C@H]1CCCO	·	·	·	-0.2
CCC(C)(C)NC(=O)C(c1ccc(F)cc1)N(Cc1cccs1)C(=O)c1cnccn1 (stereo not given)	·	·	·	0.2
C[C@@H](C(=O)Nc1ccc2ccccc2c1)[C@H]1C[C@]1(C)[C@H](NC(=O)c1cccnc1)c1ccccc1	8.8	-52.9	7.24*	3.3
Cc1cccc(OCc2nc(C#N)c(NCc3ccc4c(c3)OCO4)o2)c1	-5.9	-73.7	-1.53	10.6*
COc1ccccc1-n1nnnc1SCc1ccccc1	-15.1	-35.5	-0.57	-0.1
CCCN(CCC)S(=O)(=O)c1ccc(C(=O)NCc2n[nH]c(=S)n2-c2ccc(Cl)c(Cl)c2)cc1	·	·	·	3.1
Cc1ccc(S(=O)(=O)N2CCC(=O)N(C(CO)C(C)C)CC2)cc1 (stereo not given)	1.5	-29.1	0.76	1.5
CC(C1CC1)N(Cc1ccccc1)C(=S)Nc1ccccc1Cl (stereo not given)	·	·	·	8.6*
Nc1nc(-c2ccccc2)nc2sc3c(c12)CCCC3	-7.5	-31.9	-1.24	3.6
COc1ccccc1-n1nnnc1SCc1cc2c(cc1Br)OCO2	5.6	-62.5	-0.75	9.5*
O=C(CCC(NC(=O)OCc1ccccc1)C(=O)OCc1ccccc1)NCC(=O)OCc1ccccc1 (stereo not given)	4.9	-43.6	0.85	8.8*
CCSc1cc(N2CCOCC2)nc(-c2ccc(Cl)cc2)n1	3.6	-27.2	-1.14	10.9*
CCCCOC(=O)c1ccc(NC(=S)NC(=O)c2c(Cl)cnn2CC)cc1	-8.0	-41.3	-0.78	8.2
CC(C)Oc1cccc(C(=O)NC(=S)Nc2ccc(Cl)c(C(=O)O)c2)c1	-15.7	-16.1	0.41	7.6
COc1ccc(S(=O)(=O)N(C)C)cc1NC(=O)COC(=O)c1nn(C)c(=O)c2ccccc12	·	·	·	2.4
CC(C)c1ccc2c(c1)C1(NN=C(c3ccccc3)S1)C(=O)N2 (stereo not given)	·	78.2*	-2.2	1.6
COC(=O)C(CCSC)NS(=O)(=O)c1ccc(Cl)cc1 (stereo not given)	·	·	·	-0.5
CCOC(=O)c1[nH]ncc1CN1CCCC(C(=O)c2ccc(C(C)(C)C)cc2)C1 (stereo not given)	·	·	·	0.2
SMILES	Yeast lifespan up	Yeast growth inh	SDO1 yeast rescue	RAM network inh
CCOC(=O)c1c(-c2ccc(OC)cc2)cn2ccccc12	·	·	·	2.9
O=C(c1ccco1)N(CCC(c1ccccc1)c1ccco1)Cc1ccco1 (stereo not given)	-17.5	-71.5	-0.42	8.8*
O=C(CCCc1nc2ccccc2s1)N1CCN(S(=O)(=O)c2cccs2)CC1	-7.8	-33.5	0.02	8.8*
CCOC(=O)Cc1csc(NC(=S)NC(=O)c2ccc(C)cc2)n1	-0.9	-8.9	-0.84	9.7*
CN1CCN(Cc2cc(COCc3ccccc3)c3cccnc3c2O)CC1	-3.4	50.5*	-0.68	-1.1
CC(=O)Nc1ccc(N(C(=O)CNC(=O)c2ccco2)C(C(=O)NCc2ccco2)c2ccccc2F)cc1 (stereo not given)	·	·	·	4.2
CN(C)CCNC(=O)c1ccc(Sc2ccc(Br)cc2)c([N+](=O)[O-])c1	·	·	·	0.5
O=C1OC(c2ccccc2)=NC12CC2c1ccc(Cl)cc1 (stereo not given)	30.1*	1.3	-0.83	1.1
CCOC(=O)C1=NN(C(=O)COc2ccccc2)C(O)(c2ccc(Br)cc2)C1 (stereo not given)	·	·	·	2.2
COc1cc2c(cc1NC(=O)C(C)N1CCN(S(=O)(=O)c3ccc(C)c(C)c3)CC1)oc1ccccc12 (stereo not given)	-3.1	-92.5	-1.04	3.4
CC1=C(C(=O)OCc2ccccc2)C(c2cccc([N+](=O)[O-])c2)NC(=O)N1CCCCCC(=O)O (stereo not given)	10.2	-53.7	0.43	11.0*
O=C(Nc1ccc(C(=O)O)cc1)/C(=C\c1ccc2c(c1)OCO2)NC(=O)c1ccccc1	·	·	·	9.2*
CCOC(=O)C(C(=O)OCC)C(C)(C)/C(C)=N\Nc1ccc([N+](=O)[O-])cc1[N+](=O)[O-]	1.2	-17.6	-0.85	9.0*
O=C(N/N=C/c1cccc([N+](=O)[O-])c1)c1ccccc1-n1cccc1	·	·	·	0.1
O=c1[nH][nH]cc1C=Nc1ccccc1O	-14.0	50.3*	-1.41	2.1
COc1ccc(N(CC(=O)Nc2ccccc2C(N)=O)S(=O)(=O)c2ccc(C)c([N+](=O)[O-])c2)cc1	·	·	·	10.1*
COc1ccc(CCn2c(-c3ccc(C(C)(C)C)cc3)n[nH]c2=S)cc1OC	·	·	·	8.7*
C=COC(=O)CSc1nc(-c2cccs2)ccc1C#N	-27.3	-31.7	-0.3	8.2
Cc1cc(C)n(Cc2ccc(Cl)cc2Cl)c(=O)c1S(=O)(=O)c1ccccc1	-5.2	-90.2	-1.55	8.9*
COc1cccc(CNC(=O)CCC2CCCN(C(=O)CCn3cncn3)C2)c1 (stereo not given)	·	·	·	-0.6
COc1cc2nc(CN3CCC(C(O)(c4ccccc4)c4ccccc4)CC3)[nH]c(=O)c2cc1OC	·	·	·	0.6
N=c1c2c(-c3ccccc3)c(-c3ccccc3)n(Cc3ccco3)c2ncn1CCCn1ccnc1	43.3*	-13.7	-0.87	-0.4
COC1=C(c2ccccc2)C(=O)c2ccccc2C1=O	12.5	68.4*	-1.21	-0.6
[O-][N+]1=c2ccc(Nc3ccccc3)cc2=NC12CCCCC2	-20.5	-23.8	1.23	4.9
CCOC(=O)C(=Cc1ccc(F)cc1)C(=O)OCC	77.9*	-48.4	-1.02	0.5
SMILES	Yeast lifespan up	Yeast growth inh	SDO1 yeast rescue	RAM network inh
CCc1cc2c3c(c1)C(C)CC(C)(C)N3C(=O)C2=O (stereo not given)	27.7*	-24.8	-0.72	0.1
Cc1ccc(-c2c(C(=O)Nc3ccccc3C)c(C)[nH]c(=S)c2C#N)o1	·	·	·	8.5*
S=C1SCN(Cc2cccnc2)CN1Cc1ccccc1	·	·	·	0.4
O=C(NC12CC3CC(CC(C3)C1)C2)c1ccccc1O	5.8	-34.8	-2.41	2.0
CCCC(=O)Oc1ccc(N(C(=O)CCC)S(=O)(=O)c2cccc([N+](=O)[O-])c2)cc1	16.2	-45.5	-0.58	3.8
COc1ccc(Cc2nc(-c3ccccc3)no2)cc1	-11.9	-25.0	-0.51	-0.4
COc1ccc(OCC(=O)Nc2sc3c(c2C(=O)NCC2CCCO2)CCC3)cc1 (stereo not given)	2.9	-11.5	-0.67	9.0*
COc1cccc(/C(N)=N/OC(=O)Cc2ccccc2[N+](=O)[O-])c1	·	·	·	1.0
COCCCNC(=O)CCCCCNS(=O)(=O)c1ccc(Br)cc1	·	·	·	-0.4
O=C(OCC(=O)c1cccs1)c1ccccc1	-6.9	-27.4	0.1	1.7
